Assay results published in ChEMBL document CHEMBL4396949, “Anti-cancer potential of novel glycosylated 1,4-substituted triazolylchalcone derivatives” (Bioorg Med Chem Lett, 2019).

Key:
MDA-MB-468 = test: Antiproliferative activity against human MDA-MB-468 cells incubated for 24 hrs by MTT assay; assay type: functional; settings: MDA-MB-468, 24 h, read-out: LD50 (the source's name)
Method in brief: (§1)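 Cells exposed to compounds at […]; viability read by MTT assay. LD50 derived from concentration-response. MDA-MB-468: triple-negative (ER-, PR-, HER2-) breast cancer. MCF-7: ER+, PR+, HER2- breast cancer. WI-38: non-cancerous lung fibroblasts. Selectivity index taken as WI-38 LD50 divided by cancer-cell LD50.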

MCF7 = test: Antiproliferative activity against human MCF7 cells incubated for 24 hrs by MTT assay; assay type: functional; settings: MCF7, 24 h, read-out: LD50 (the source's name); method in brief: as §1
[1] = Antiproliferative activity against human WI38 cells incubated for 24 hrs by MTT assay; assay type: cell-based, WI-38; settings: read-out: LD50; method in brief: as §1
[2] = Selectivity index, ratio of LD50 for human WI38 cells to LD50 for human MDA-MB-468 cells; assay type: toxicity; settings: WI38 cells and MDA-MB-468 cells, read-out: Selectivity Index
Method in brief: (§2)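 MTT cytotoxicity after exposure to […] in MDA-MB-468, MCF-7 and WI-38 fibroblasts; LD50 determined per line; selectivity index calculated as WI-38 LD50 divided by cancer-cell LD50.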

[3] = Selectivity index, ratio of LD50 for human WI38 cells to LD50 for human MCF7 cells; assay type: toxicity; settings: WI38 cells and MCF7 cells, read-out: Selectivity Index; method in brief: as §2

Row | SMILES | CC50 (MDA-MB-468) | CC50 (MCF7) | CC50 at 24 h [1] | selectivity ratio [2] | selectivity ratio [3]
1 | COc1cc(/C=C/C(=O)c2ccc(C#N)cc2)ccc1OCc1cn([C@@H]2O[C@H](CO)[C@@H](O)[C@H](O)[C@H]2O)nn1 | 82 µM | 78 µM | 88 µM | 1.07 | 1.13
2 | O=C(/C=C/c1ccccc1Cl)c1ccc(OCc2cn([C@@H]3O[C@H](CO)[C@@H](O)[C@H](O)[C@H]3O)nn2)cc1 | 64 µM | 72 µM | 68 µM | 1.06 | 0.94
3 | O=C(/C=C/c1ccc([N+](=O)[O-])cc1)c1ccc(OCc2cn([C@@H]3O[C@H](CO)[C@@H](O)[C@H](O)[C@H]3O)nn2)cc1 | 43 µM | 54 µM | 64 µM | 1.49 | 1.19
4 | COc1ccc(/C=C/C(=O)c2ccc(OCc3cn([C@@H]4O[C@H](CO)[C@@H](O)[C@H](O)[C@H]4O)nn3)cc2)cc1 | 39 µM | 53 µM | 72 µM | 1.84 | 1.36
5 | COc1cc(/C=C/C(=O)c2ccc([N+](=O)[O-])cc2)ccc1OCc1cn([C@@H]2O[C@H](CO)[C@@H](O)[C@H](O)[C@H]2O)nn1 | 68 µM | 76 µM | 75 µM | 1.02 | 0.99
6 | COc1cc(/C=C/C(=O)c2ccc(Br)cc2)ccc1OCc1cn([C@@H]2O[C@H](CO)[C@@H](O)[C@H](O)[C@H]2O)nn1 | 65 µM | 99 µM | 89 µM | 1.37 | 0.9
7 | COc1cc(/C=C/C(=O)c2ccc(OCc3cn([C@@H]4O[C@H](CO)[C@@H](O)[C@H](O)[C@H]4O)nn3)cc2)cc(OC)c1OC | 51 µM | 84 µM | 54 µM | 1.06 | 0.64
8 | COc1cc(/C=C/C(=O)c2cc(OC)c(OC)c(OC)c2)ccc1OCc1cn([C@@H]2O[C@H](CO)[C@@H](O)[C@H](O)[C@H]2O)nn1 | 73 µM | 87 µM | 67 µM | 0.92 | 0.77
9 | CCOc1ccc(/C=C/C(=O)c2ccc(OCc3cn([C@@H]4O[C@H](CO)[C@@H](O)[C@H](O)[C@H]4O)nn3)cc2)cc1 | 74 µM | 68 µM | 78 µM | 1.05 | 1.15
10 | O=C(/C=C/c1cc(Cl)cc(Cl)c1)c1ccc(OCc2cn([C@@H]3O[C@H](CO)[C@@H](O)[C@H](O)[C@H]3O)nn2)cc1 | 62 µM | 74 µM | 64 µM | 1.03 | 0.86
11 | COc1ccc(C(=O)/C=C/c2ccc(OCc3cn([C@@H]4O[C@H](CO)[C@@H](O)[C@H](O)[C@H]4O)nn3)c(OC)c2)cc1OC | 67 µM | 66 µM | 96 µM | 1.43 | 1.45
12 | COc1cccc(/C=C/C(=O)c2ccc(OCc3cn([C@@H]4O[C@H](CO)[C@@H](O)[C@H](O)[C@H]4O)nn3)cc2)c1 | 77 µM | 63 µM | 73 µM | 0.94 | 1.16
13 | O=C(/C=C/c1cccc([N+](=O)[O-])c1)c1ccc(OCc2cn([C@@H]3O[C@H](CO)[C@@H](O)[C@H](O)[C@H]3O)nn2)cc1 | 64 µM | 59 µM | 69 µM | 1.07 | 1.17
14 | COc1cc([C@@H]2c3cc4c(cc3[C@@H](O[C@@H]3O[C@@H]5CO[C@@H](C)O[C@H]5[C@H](O)[C@H]3O)[C@H]3COC(=O)[C@H]23)OCO4)cc(OC)c1O [ETOPOSIDE] | 34 µM | 38 µM | 36 µM | 1.06 | 0.95
15 | O=C(/C=C/c1ccc(OCc2ccccc2)cc1)c1ccc(OCc2cn([C@@H]3O[C@H](CO)[C@@H](O)[C@H](O)[C@H]3O)nn2)cc1 | 57 µM | 79 µM | 68 µM | 1.19 | 0.86
16 | COc1ccc(/C=C/C(=O)c2ccc(OCc3cn([C@@H]4O[C@H](CO)[C@@H](O)[C@H](O)[C@H]4O)nn3)cc2)cc1OC | 88 µM | 115 µM | 95 µM | 1.08 | 0.83
17 | COc1cc(/C=C/C(=O)c2ccc(OCc3cn([C@@H]4O[C@H](CO)[C@@H](O)[C@H](O)[C@H]4O)nn3)cc2)cc(OC)c1 | 33 µM | 72 µM | 52 µM | 1.56 | 0.72
18 | O=C(/C=C/c1ccc(Cl)c(Cl)c1)c1ccc(OCc2cn([C@@H]3O[C@H](CO)[C@@H](O)[C@H](O)[C@H]3O)nn2)cc1 | 59 µM | 65 µM | 55 µM | 0.93 | 0.85
19 | COc1ccccc1/C=C/C(=O)c1ccc(OCc2cn([C@@H]3O[C@H](CO)[C@@H](O)[C@H](O)[C@H]3O)nn2)cc1 | 79 µM | 97 µM | 103 µM | 1.3 | 1.06
20 | CC(=O)O[C@H]1C(=O)[C@@]2(C)[C@H]([C@H](OC(=O)c3ccccc3)[C@]3(O)C[C@H](OC(=O)[C@H](O)[C@@H](NC(=O)c4ccccc4)c4ccccc4)C(C)=C1C3(C)C)[C@]1(OC(C)=O)CO[C@@H]1C[C@@H]2O [PACLITAXEL] | 27 µM | 29 µM | 35 µM | 1.29 | 1.2
21 | COc1cc(/C=C/C(=O)c2ccccc2)ccc1OCc1cn([C@@H]2O[C@H](CO)[C@@H](O)[C@H](O)[C@H]2O)nn1 | 89 µM | 123 µM | 98 µM | 1.1 | 0.8
22 | COc1ccc(/C=C/C(=O)c2ccc(OCc3cn([C@@H]4O[C@H](CO)[C@@H](O)[C@H](O)[C@H]4O)nn3)cc2)cc1OCc1ccccc1 | 64 µM | 84 µM | 105 µM | 1.64 | 1.25
